Data set [1] deals with T1, hERG (KCNH2) (Homo sapiens, UniProt Q12809). The data set can be described thus: Inhibition of human ERG expressed in […] cells at 10 uM after 3 to 8 mins by voltage clamp assay. The format is cell-based. To be noted: HEK297 cells that express human ERG. In short, it runs like this: (§1)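 Automated whole-cell voltage clamp at 25 °C on HEK cells stably expressing human hERG; K-based intracellular (pH 7.2), Na-based extracellular (pH 7.4) solutions. 2 s pulses to +20 mV, 15 s interpulse; compound until steady current (3-8 min), washout, 10 μM cisapride control. Percent of vehicle tail current; triplicate, mean ± SEM at highest concentration.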
T1 sequence (Q12809 whole entry): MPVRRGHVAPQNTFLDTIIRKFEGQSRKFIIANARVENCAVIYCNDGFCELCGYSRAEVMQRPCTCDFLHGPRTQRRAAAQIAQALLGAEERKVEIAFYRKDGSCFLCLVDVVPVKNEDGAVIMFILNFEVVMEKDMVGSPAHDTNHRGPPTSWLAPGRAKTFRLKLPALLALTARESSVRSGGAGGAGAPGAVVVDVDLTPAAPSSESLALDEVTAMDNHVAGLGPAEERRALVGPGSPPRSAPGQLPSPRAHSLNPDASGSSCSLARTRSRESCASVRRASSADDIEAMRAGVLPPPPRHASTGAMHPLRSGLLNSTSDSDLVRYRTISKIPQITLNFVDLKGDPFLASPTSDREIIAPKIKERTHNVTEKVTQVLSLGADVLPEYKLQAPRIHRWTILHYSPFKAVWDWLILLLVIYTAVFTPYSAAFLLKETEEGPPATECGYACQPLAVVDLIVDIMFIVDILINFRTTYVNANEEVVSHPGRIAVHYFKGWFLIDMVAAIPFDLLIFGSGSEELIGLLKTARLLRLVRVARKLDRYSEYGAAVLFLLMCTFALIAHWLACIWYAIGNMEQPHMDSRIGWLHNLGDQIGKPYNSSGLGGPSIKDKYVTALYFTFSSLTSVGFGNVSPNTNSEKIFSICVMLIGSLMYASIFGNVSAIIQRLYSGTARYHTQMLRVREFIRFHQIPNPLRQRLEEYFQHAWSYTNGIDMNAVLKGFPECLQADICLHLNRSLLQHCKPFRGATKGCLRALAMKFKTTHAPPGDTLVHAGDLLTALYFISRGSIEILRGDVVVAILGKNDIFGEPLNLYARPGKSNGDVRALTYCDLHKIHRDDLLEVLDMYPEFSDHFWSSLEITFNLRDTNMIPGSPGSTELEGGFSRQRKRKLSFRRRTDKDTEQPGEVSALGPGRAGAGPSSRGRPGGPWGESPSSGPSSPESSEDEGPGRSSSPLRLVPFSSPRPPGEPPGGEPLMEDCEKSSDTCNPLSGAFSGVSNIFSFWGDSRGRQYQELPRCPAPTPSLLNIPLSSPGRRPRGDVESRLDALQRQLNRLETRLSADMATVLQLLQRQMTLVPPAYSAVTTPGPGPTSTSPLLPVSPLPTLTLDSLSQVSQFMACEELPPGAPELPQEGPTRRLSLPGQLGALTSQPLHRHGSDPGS

The target in data set [2] is T2, 5-hydroxytryptamine receptor 6 (Homo sapiens, UniProt P50406). Briefly: Antagonist activity at 5HT6 receptor. Type of data set: functional. In short, it runs like this:
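Human 5-HT6R expressed in HEK293 cells (T-Rex, tetracycline-induced a day before). Compounds preincubated 15 min in HBSS with 1 mM MgCl2, 1 mM CaCl2, 5 mM HEPES pH 7.4, 100 μM IBMX, 0.1% DMSO final. Serotonin then added to 10 nM final, 30 min at room temperature. cAMP measured by LANCE TR-FRET. Ki from concentration-dependent inhibition, geometric mean of 3-4 experiments, duplicate curves.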

Data set [3] concerns the target T1, hERG (KCNH2). Briefly: Inhibition of human ERG expressed in […] cells at 3 uM after 3 to 8 mins by voltage clamp assay. The format is cell-based. To be noted: HEK297 cells that express human ERG. In short, it runs like this: as §1
In data set [4] the target is T2, 5-hydroxytryptamine receptor 6. The data set can be described thus: Antagonist activity at human 5HT6 receptor expressed in HEK293 cells assessed as inhibition of serotonin-induced cAMP release. Type of data set: functional, cell-based. Put shortly: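 Tetracycline-induced T-Rex 5-HT6 HEK cells in HBSS with 1 mM MgCl₂, 1 mM CaCl₂, 5 mM HEPES pH 7.4, 100 μM IBMX; compounds 15 min (0.1% DMSO final), then serotonin 10 nM final for 30 min at room temp. cAMP by LANCE TR-FRET. Ki from concentration-dependent inhibition; geometric mean of three to four independent experiments, each curve in duplicate.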

Data set [5] concerns the target 5-hydroxytryptamine receptor 2B (Homo sapiens, UniProt P41595). The data set can be described thus: Antagonist activity at human 5HT2B receptor expressed in HEK293 cells assessed as inhibition of alpha-Me-serotonin-induced intracellular calcium mobilization by spectrophotometry. Type of data set: functional, cell-based. Put shortly:
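Tetracycline-induced T-Rex 5-HT2B HEK cells, Fura-2AM loaded (4 μM, 30 min, room temp, dark), suspended at (3-4) × 10⁶ cells/mL, diluted into HEPES-buffered saline with 1.8 mM CaCl₂ in stirred cuvette. Compound added after 20-30 s baseline, then serotonin challenge; Fura-2 ratio 340/380 nm excitation, 510 nm emission. Ki from concentration-dependent inhibition; geometric mean of three to four experiments, duplicate curves.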
On the technique in general: A change in cytosolic calcium serves as a functional read-out for many receptors and channels.

Data set [6] deals with T1, hERG (KCNH2). The data set can be described thus: Inhibition of human ERG expressed in […] cells at 90 uM after 3 to 8 mins by voltage clamp assay. The format is cell-based. To be noted: […] cells that express human ERG. Put shortly:
as §1

Data set [7] deals with T2, 5-hydroxytryptamine receptor 6. Briefly: Displacement of [3H]lysergic acid diethylamide from human recombinant 5HT6 receptor expressed in human HeLa cells. The format is cell-based. Put shortly: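 Ki from concentration-dependent displacement of [3H]lysergic acid diethylamide in a contracted radioligand binding assay; each curve measured in duplicate.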
(Loss of bound radioactivity is the signal in a displacement assay; it reports binding, not function.)

5-hydroxytryptamine receptor 2B, sequence (P41595 whole entry): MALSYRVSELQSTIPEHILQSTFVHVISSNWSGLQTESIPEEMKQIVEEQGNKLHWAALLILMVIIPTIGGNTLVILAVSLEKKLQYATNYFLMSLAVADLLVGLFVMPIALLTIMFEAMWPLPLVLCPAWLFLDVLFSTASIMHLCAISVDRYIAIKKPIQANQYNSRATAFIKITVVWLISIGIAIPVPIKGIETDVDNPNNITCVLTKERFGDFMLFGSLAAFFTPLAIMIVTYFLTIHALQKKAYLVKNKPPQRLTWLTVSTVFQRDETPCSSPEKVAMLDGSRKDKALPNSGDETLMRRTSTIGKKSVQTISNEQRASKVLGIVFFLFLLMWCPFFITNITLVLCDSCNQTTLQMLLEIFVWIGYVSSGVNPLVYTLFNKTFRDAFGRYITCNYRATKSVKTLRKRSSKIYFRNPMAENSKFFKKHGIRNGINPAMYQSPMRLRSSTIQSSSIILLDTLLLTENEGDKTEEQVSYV
T2 sequence (P50406 whole entry): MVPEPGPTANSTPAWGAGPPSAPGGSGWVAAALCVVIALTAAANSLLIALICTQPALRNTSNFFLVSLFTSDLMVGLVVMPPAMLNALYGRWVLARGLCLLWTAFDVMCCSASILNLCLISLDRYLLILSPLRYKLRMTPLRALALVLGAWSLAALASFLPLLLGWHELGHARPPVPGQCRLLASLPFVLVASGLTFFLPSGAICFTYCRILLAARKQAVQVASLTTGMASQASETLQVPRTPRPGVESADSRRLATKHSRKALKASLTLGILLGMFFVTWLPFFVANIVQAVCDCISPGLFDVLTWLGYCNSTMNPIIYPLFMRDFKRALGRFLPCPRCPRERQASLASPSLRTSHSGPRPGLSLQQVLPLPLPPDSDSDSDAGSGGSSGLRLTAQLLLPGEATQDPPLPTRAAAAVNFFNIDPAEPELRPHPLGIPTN

Regarding `CNc1nn2c3c(c(C)nc2c1S(=O)(=O)c1ccccc1)CCCC3`, at 10 µM the inhibition against hERG (KCNH2) [1] was 52.4%.

For the compound `CSc1nn2c3c(c(C)nc2c1S(=O)(=O)c1ccccc1)CCCC3`, the 50% inhibitory concentration (IC50) – broadly, the concentration at which inhibition is half-maximal – in data set [2] stood at 6 nM. For the compound `CNc1nn2c(C)c3c(nc2c1S(=O)(=O)c1ccccc1)CCCC3`, 3 µM produced 12.5% inhibition against hERG (KCNH2) [3]. For `CNc1nn2c3c(c(C)nc2c1S(=O)(=O)c1ccccc1)CCC3`, the inhibitory constant (Ki) (in general, the dissociation constant of the complex between target and ligand, obtained from inhibition or displacement) in data set [4] amounted to 0.413 nM; in data set [5], 188 nM. In addition, at hERG (KCNH2) [3], the inhibition (as a rule, the share of the control response that was lost under treatment) at 3 µM stood at 4.3%. On to `Cc1nc2c(S(=O)(=O)c3ccccc3)c(N3CCNCC3)nn2c2c1CCCC2`, for which, in data set [4], the Ki turned out to be 1760 nM. Consider `CN(C)c1nn2c3c(cnc2c1S(=O)(=O)c1ccccc1)CCC3`, for which the inhibition constant (Ki) in data set [4] was 28.8 nM. Take `Cc1nc2c(S(=O)(=O)c3ccccc3)c(N(C)C)nn2c2c1CCC2`: in data set [4], the Ki worked out at 25.5 nM.

As to `Cc1nc2c(S(=O)(=O)c3ccccc3)c(N3CCNCC3)nn2c2c1CCC2`, in data set [4], the Ki was 869 nM. On to `CNc1nn2cc3c(nc2c1S(=O)(=O)c1ccccc1)CCCC3`, for which the Ki in data set [4] is 0.542 nM; in data set [5], 169 nM.

In turn, `CNc1nn2c3c(cnc2c1S(=O)(=O)c1ccccc1)CCC3` displayed an inhibition at 90 µM against hERG (KCNH2) [6] of 29.5%. In addition, the figures for the Ki in data set [4], in data set [7] and in data set [5] were 0.375 nM, 0.088 nM and 464 nM, respectively. As for `CNc1nn2c3c(cnc2c1S(=O)(=O)c1ccccc1)CCCC3`, the values for the Ki in data set [4] and in data set [5] were 0.259 nM and 153 nM, respectively.

The values are drawn from ChEMBL document CHEMBL1155448, “(3-Phenylsulfonylcycloalkano[e and d]pyrazolo[1,5-a]pyrimidin-2-yl)amines: potent and selective antagonists of the serotonin 5-HT6 receptor” (J Med Chem, 2010).
